According to ChEMBL document CHEMBL4411331, “6-Amino-3-methylpyrimidinones as Potent, Selective, and Orally Efficacious SHP2 Inhibitors” (J Med Chem, 2019):
Converted amounts (≈) assume the structure as drawn.

Experiments:
[1] = Permeability in human Caco2 cells; type: ADME, cell-based; settings: Caco-2, read-out: permeability
[2] = Aqueous solubility of the compound in 6.8 pH buffer; type: physicochemical; settings: pH 6.8 buffer
[3] = Half life in rat liver microsomes; type: ADME, Microsome
[4] = Half life in rat; type: ADME; settings: in vivo
[5] = Half life in mouse liver microsomes; type: ADME, Microsome
[6] = Intrinsic clearance in rat liver microsomes; type: ADME, Microsome; settings: read-out: CLH
[7] = Dose normalized AUC in rat at 1 mg/kg, po; type: ADME, organism-based; settings: in vivo
[8] = Apparent permeability across apical to basolateral side in human Caco2 cells; type: ADME, cell-based; settings: Caco-2
[9] = Intrinsic clearance in mouse liver microsomes; type: ADME, Microsome; settings: read-out: CLH
[10] = Oral bioavailability in rat at 1 mg/kg; type: ADME, organism-based; settings: in vivo
[11] = Drug uptake in human Detroit 562 cells xenografted NU/NU mouse at 20 to 80 mg/kg, po BID; type: ADME, organism-based; settings: in vivo
Summary of the method: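 Detroit-562 xenografts (5 x 10^5 cells subcutaneously in 50% matrigel/HBSS) were grown in female athymic NU/NU mice. At about 300 mm3 the mice were dosed by oral gavage, with 0.5% methylcellulose/0.1% Tween 80 as the vehicle control. Mice were euthanized at set times, and plasma and tumor fragments were collected for compound concentration.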

[12] = Clearance in rat; type: ADME; settings: in vivo
[13] = Dose normalized AUC in rat at 6 mg/kg, po; type: ADME, organism-based; settings: in vivo
[14] = Oral bioavailability in rat at 6 mg/kg; type: ADME, organism-based; settings: in vivo

Structure (SMILES): Cn1c(N2CCC(C)(CN)CC2)nc(N)c(Sc2cccc(Cl)c2Cl)c1=O
- Papp [1]: 2.5 ×10⁻⁶ cm/s
- solubility [2]: 250 µM (≈ 107 µg/mL)

Structure (SMILES): C[C@@H]1OCC2(CCN(c3nc(N)c(Sc4cccnc4C(F)(F)F)c(=O)n3C)CC2)[C@@H]1N
- half-life [3]: > 2 h
- half-life [4]: 10.9 h
- half-life [5]: > 2 h
- microsomal CLint [6]: 7.9 to 11.1 µL/min/mg
- AUC/dose [7]: 0.45 µM·h
- Papp A→B [8]: 1.02 ×10⁻⁶ cm/s
- microsomal CLint [9]: 7.9 to 11.1 µL/min/mg
- bioavailability [10]: 29%
- Drug uptake [11]: Dose-dependent effect
- solubility [2]: 980 µM (≈ 461 µg/mL)
- clearance [12]: 21 mL/min/kg

Structure (SMILES): C[C@H]1C[C@@H](N)C2(CCN(c3nc(N)c(Sc4cccnc4C(F)(F)F)c(=O)n3C)CC2)C1
- half-life [3]: 6.6 h
- microsomal CLint [6]: 3.4 µL/min/mg
- AUC/dose [13]: 0.03 µM·h
- bioavailability [14]: 1%
- Papp A→B [8]: < 0.5 ×10⁻⁶ cm/s

Structure (SMILES): C[C@@H]1OCC2(CCN(c3nc(N)c(Sc4cccc(Cl)c4Cl)c(=O)n3C)CC2)[C@@H]1N
- half-life [3]: 0.617 h
- microsomal CLint [6]: 39.3 µL/min/mg
- AUC/dose [7]: 0.95 µM·h
- Papp A→B [8]: 6.8 ×10⁻⁶ cm/s
- bioavailability [10]: 38%
